From ChEMBL document CHEMBL1126557, “Novel antiasthmatic agents with dual activities of thromboxane A2 synthetase inhibition and bronchodilation. 2. 4-(3-Pyridyl)-1(2H)-phthalazinones” (J Med Chem, 1993)

Legend:
[1] = target: T1, Thromboxane-A synthase (Homo sapiens, UniProt P24557); assay: Tested in vitro against TXA2 synthetase inhibitory activity in human microsome
T1 sequence (P24557 whole entry): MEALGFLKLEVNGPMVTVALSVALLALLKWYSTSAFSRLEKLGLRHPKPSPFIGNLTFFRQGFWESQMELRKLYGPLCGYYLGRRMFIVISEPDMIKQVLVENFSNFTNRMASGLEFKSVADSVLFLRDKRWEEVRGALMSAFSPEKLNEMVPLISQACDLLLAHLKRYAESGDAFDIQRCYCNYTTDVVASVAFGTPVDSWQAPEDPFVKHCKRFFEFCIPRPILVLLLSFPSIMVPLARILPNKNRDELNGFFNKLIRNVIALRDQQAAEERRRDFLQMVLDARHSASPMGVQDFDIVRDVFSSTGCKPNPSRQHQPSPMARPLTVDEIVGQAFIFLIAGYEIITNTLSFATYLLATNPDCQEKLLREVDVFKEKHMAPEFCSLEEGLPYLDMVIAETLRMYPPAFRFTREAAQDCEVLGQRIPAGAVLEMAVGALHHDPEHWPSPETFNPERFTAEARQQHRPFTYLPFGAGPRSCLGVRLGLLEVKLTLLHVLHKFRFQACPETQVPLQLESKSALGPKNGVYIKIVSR
Method in brief: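 Commercial human platelet microsomes. Preincubated with compound for 3 min at 25 °C in Tris-HCl 15 mM, NaCl 140 mM, glucose 10 mM, pH 7.6. Arachidonic acid 1–3 μM added, then 3 min at 25 °C. Stopped by chilling and acidifying to pH 3 with HCl, centrifuged, supernatant TXB2 measured by RIA.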

[2] = target: T2, Thromboxane-A synthase (Rattus norvegicus, UniProt P49430); assay: Tested in vitro against TXA2 synthetase inhibitory activity in rat whole blood; assay type: tissue-based
T2 sequence (P49430 whole entry): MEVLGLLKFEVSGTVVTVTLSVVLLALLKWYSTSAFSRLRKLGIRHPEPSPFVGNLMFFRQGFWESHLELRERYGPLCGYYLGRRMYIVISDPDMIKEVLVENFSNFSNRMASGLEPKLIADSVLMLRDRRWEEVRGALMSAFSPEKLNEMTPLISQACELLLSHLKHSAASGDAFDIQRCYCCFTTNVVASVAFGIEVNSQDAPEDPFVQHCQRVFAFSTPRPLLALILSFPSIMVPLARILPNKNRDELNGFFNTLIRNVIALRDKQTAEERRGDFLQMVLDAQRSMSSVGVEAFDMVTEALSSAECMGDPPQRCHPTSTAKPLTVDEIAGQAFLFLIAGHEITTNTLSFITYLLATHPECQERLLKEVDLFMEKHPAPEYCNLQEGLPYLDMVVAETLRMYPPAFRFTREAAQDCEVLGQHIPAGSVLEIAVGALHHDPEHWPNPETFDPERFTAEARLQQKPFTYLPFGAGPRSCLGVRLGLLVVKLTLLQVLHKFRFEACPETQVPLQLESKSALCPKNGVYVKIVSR
Method in brief: (§1)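 Non-anticoagulated human or rat blood split into 0.5-mL aliquots, each with one drug concentration or vehicle. Vortexed, then clotted 60 min at 37 °C. Serum deproteinized with EtOH and TXB2 measured by RIA. % inhibition against control.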

[3] = test system: Cavia porcellus; assay: Tested in vivo for histamine-induced bronchoconstriction in guinea pig at intraduodenal dose of 10 mg/kg for 30 min; assay type: functional; details: 0.5 h
Method in brief: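 Anesthetized, ventilated guinea pigs (pentobarbital 35 mg/kg ip) with insufflation pressure recorded. Histamine 2–5 μg/kg iv given repeatedly until a reproducible response. Compound 10 mg/kg injected into the duodenum through a catheter 30 min before histamine challenge. Expressed as % inhibition of the control response.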

[4] = species on record: Cavia porcellus; assay: In vitro inhibitory effect on the spasmogen-contracted guinea pig tracheal strips in presence of acetylcholine; assay type: functional; details: Trachea
Method in brief: (§2)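 Tracheal strips in oxygenated Krebs-Henseleit, preincubated 60 min with indomethacin (3 μM) to remove spontaneous tone, resting tension 1 g. Contraction induced by acetylcholine (10^-5 M final) or histamine (10^-4 M final), with indomethacin present. Compound added cumulatively […]. […] IC50 taken from the concentration-response curve.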

[5] = test system: Cavia porcellus; assay: Tested in vivo for spasmogen inhalation induced collapse in conscious guinea pig in presence of histamine (0.03%); assay type: functional
Method in brief: (§3)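 Male guinea pigs (400–500 g), conscious, dosed orally with compound or vehicle, then placed in chambers. At 1 h, exposed for 9 min to spasmogen aerosol (acetylcholine 0.2% or histamine 0.03%). Time to collapse recorded; no collapse within 9 min counted as full protection. ≥3 doses tested. RD100 is the oral dose prolonging collapse time by 100 s over vehicle.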

[6] = target: T2, Thromboxane-A synthase; assay: Tested in vitro against TXA2 synthetase inhibitory activity in rat platelet
Method in brief: (§4)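 Citrated human or rat blood centrifuged to platelet-rich plasma and platelets resuspended in Krebs-Henseleit at 1×10^8 cells/mL. Used for TXB2 production.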

[7] = target: T1, Thromboxane-A synthase; assay: Tested in vitro against TXA2 synthetase inhibitory activity in human platelet; method in brief: as §4
[8] = test system: Rattus norvegicus; assay: Tested ex vivo against serum TXB2 production at 1 hr after oral dose of 3 mg/kg of drug to rat; assay type: functional
Method in brief: (§5)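 Male SD rats (240–260 g), fasted 20 h, dosed orally with compound in 0.5% carboxymethylcellulose or vehicle alone. At 1 h, ether anesthesia and 2 mL cardiac blood taken and clotted at 37 °C for 90 min.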

[9] = test system: Cavia porcellus; assay: Tested in vivo for spasmogen inhalation induced collapse in conscious guinea pig in presence of acetylcholine (0.2%); assay type: functional; method in brief: as §3
[10] = test system: Rattus norvegicus; assay: Tested ex vivo against serum TXB2 production at 1 hr after oral dose of 30 mg/kg of drug to rat; assay type: functional; method in brief: as §5
[11] = target: T1, Thromboxane-A synthase; assay: Tested in vitro against TXA2 synthetase inhibitory activity in human whole blood; assay type: tissue-based; method in brief: as §1
[12] = test system: Cavia porcellus; assay: Tested in vivo for anaphylactic bronchoconstriction in OA sensitized guinea pig at intraduodenal dose of 10 mg/kg for 30 min; assay type: functional; details: Lung, 0.5 h
Method in brief: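 Male Hartley guinea pigs (300–400 g) sensitized by ip and sc injection of 50 mg ovalbumin 15 days earlier. Anesthetized with pentobarbital 35 mg/kg ip, insufflation pressure recorded. Compound 10 mg/kg intraduodenal 30 min before challenge with OA aerosol (10 mg/mL, 10 s, ultrasonic nebulizer) through a by-passed ventilatory system. Reported as % inhibition.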

[13] = species on record: Cavia porcellus; assay: In vitro bronchodilatory activity in guinea pig isolated tracheal strips; assay type: functional; details: Trachea
[14] = species on record: Cavia porcellus; assay: In vitro inhibitory effect on the spasmogen-contracted guinea pig tracheal strips in presence of histamine; assay type: functional; details: Trachea; method in brief: as §2
[15] = target: T3, Thromboxane-A synthase (Rattus norvegicus) (UniProt P49430); assay: Tested ex vivo against TXA2 production in rat serum at 1 hr after peroral dose of 30 mg/kg and anesthetized with ether; assay type: functional, organism-based; design: dose 30 mg/kg; method in brief: as §5
T3 sequence (whole entry): T2 sequence (P49430 whole entry)

[16] = species on record: Cavia porcellus; assay: In vitro inhibitory effect on the contraction of guinea pig tracheal strips was examined for spontaneous contraction; assay type: functional; details: Trachea
[17] = test system: Cavia porcellus; assay: In vivo inhibitory effect on airway constriction induced by histamine 2-5 ug/kg iv at 1 min after 10 mg/kg iv dose of compound; assay type: functional
Method in brief: (§6)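 Male Dunkin-Hartley guinea pigs anesthetized with pentobarbital 35 mg/kg ip, jugular vein and trachea cannulated, ventilated at 10 mL/kg, 60 strokes/min. Insufflation pressure recorded. Histamine 2–5 μg/kg iv repeated every 10 min until a reproducible control response. Compound 10 mg/kg iv 1 min before the next challenge.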

[18] = test system: Thromboxane-A synthase (Oryctolagus cuniculus); assay: Tested in vitro against rabbit thromboxane A2 synthetase (TXA2) at 1 uM
[19] = test system: Cavia porcellus; assay: Tested in vivo for histamine-induced bronchoconstriction in guinea pig at intraduodenal dose of 60 mg/kg; assay type: functional
Method in brief: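 Male Dunkin-Hartley guinea pigs under ip pentobarbital (35 mg/kg), jugular vein and trachea cannulated, ventilated at 10 mL/kg, 60 strokes/min; insufflation pressure recorded by transducer. Histamine (1–5 μg/kg iv) repeated every 10 min until the control response was reproducible. Drug given intraduodenally through a catheter 30 min before histamine challenge.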

[20] = test system: Cavia porcellus; assay: In vivo inhibitory effect on airway constriction induced by histamine 2-5 micro g/kg iv at 1 min after 10 mg/kg iv dose of compound; assay type: functional; method in brief: as §6

Row | Structure (SMILES) | IC50 [1] | IC50 [2] | inhibition in vivo at 10 mg/kg [3] | IC50 [4] | RD100 [5] | IC50 [6] | IC50 [7] | inhibition in vivo at 3 mg/kg [8] | RD100 [9] | inhibition in vivo at 30 mg/kg [10] | IC50 [11] | inhibition in vivo at 10 mg/kg [12] | IC50 [13] | IC50 [14] | inhibition [15] | IC50 [16] | inhibition in vivo at 10 mg/kg [17] | inhibition [18] | inhibition in vivo at 60 mg/kg [19] | inhibition in vivo at 10 mg/kg [20]
1 | Cn1nc(-c2cncs2)c2ccccc2c1=O | 3.9 µM | 3.3 µM | 68% | 46 µM | 11.2 mg/kg | 0.3 µM | 0.5 µM | 50% | 6.6 mg/kg | 83% | 8.7 µM | 61% | 1.58 µM | 28 µM | 83% | 1.8 µM |  |  |  | 
2 | CCn1nc(-c2cccnc2)c2ccccc2c1=O | 1.6 µM | 1.7 µM | 72% | 57 µM | 6.5 mg/kg | 1.3 µM | 27.9 µM | 66% | 3.8 mg/kg | 92% | 2.3 µM | 71% | 1.32 µM | 46 µM | 92% | 1.6 µM | 100% | 87% |  | 
3 | Cn1c(=O)c2[nH]cnc2n(C)c1=O.Cn1c(=O)c2[nH]cnc2n(C)c1=O.NCCN [AMINOPHYLLINE] |  |  |  | 300 µM | >60 mg/kg |  |  |  | 66 mg/kg |  |  | 42% |  | 320 µM | 0% | 44 µM |  |  | 87% | 86%
